Reference: article PMC3159890 (Frontiers in Pharmacology, 2011)
One block for each molecule: values may come before it.

Columns and labels:
Format in all cases: cell-based
wt-CFTR [1] = molecular target: T1, wt-CFTR (Homo sapiens, UniProt P13569); test: whole-cell patch-clamp on wt-CFTR-CHO cells
Procedure, shortened: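 CHO cells stably expressing wt-CFTR, kept in α-MEM-GlutaMAX with 7% FBS and 100 μM methotrexate, were plated in 35-mm dishes. Whole-cell currents sampled at 3 kHz. Holding potential −40 mV, with pulses −100 to +100 mV in 20 mV steps. Capacitance obtained from a 10 mV hyperpolarization; currents normalized per pF. Stimulation with forskolin 1 μM plus test compound 10 μM. Time course: amplitude at +40 mV plotted every 10 s.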

wild-type CFTR = wild-type CFTR (Homo sapiens, UniProt P13569); test: iodide efflux in NuLi-1 cells
Procedure, shortened: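 NuLi-1 cells (non-CF human bronchial epithelium, wild-type CFTR) cultured on collagen type VI-coated flasks in BEGM at 37°C, 5% CO2, media changed every 2 days, and seeded in 24-well plates. Iodide efflux stimulated by forskolin 10 μM plus test compound 100 μM. CFTR-inh172 10 μM was present in loading solution and efflux buffer.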

F508del-CFTR = F508del-CFTR (Homo sapiens, UniProt P13569, DEL508-508); test: iodide efflux in CuFi-1 cells
Procedure, shortened: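 CuFi-1 cells (F508del/F508del, CF bronchial epithelium) grown on collagen type VI-coated flasks in BEGM at 37°C, 5% CO2, media renewed every 2 days, then seeded in 24-well plates. F508del-CFTR rescued by 24 h at 27°C or 24 h at 37°C with miglustat. Iodide efflux stimulated by forskolin 10 μM plus test compound 100 μM. Chloride transport inhibitors, when used, were present in loading solution and efflux buffer.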

wt-CFTR-CHO cells = test: MTT cytotoxicity assay; settings: 100 μM, 24 h
Procedure, shortened: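 wt-CFTR-CHO cells in α-MEM-GlutaMAX with 7% FBS and 100 μM methotrexate, exposed 24 h at 37°C to 100 μM test compound; MTT done the next day. PBS wash, then MTT (0.5 mg/ml in PBS) for 4 h at 37°C. Formazan dissolved in DMSO; OD read at 570 nm against 630 nm reference. Mean of three replicates, as percentage of control.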

wt-CFTR [2] = molecular target: T1, wt-CFTR; test: iodide efflux in wt-CFTR-CHO cells
Procedure, shortened: (§1)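 Stably transfected CHO cells (wt-CFTR or G551D-CFTR, methotrexate-selected) seeded in 24-well plates and loaded with 125I; efflux sampled robotically. Rate k = ln(125It1/125It2)/(t1–t2); response = kpeak − kbasal (min−1). Concentration-response curves expressed as percentage of maximal activation. Chloride transport inhibitors, when used, were present in both loading and efflux buffers.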

[3] = test system: cAMP levels in wt-CFTR-CHO cells; test: cAMP-Screen ELISA determination of cAMP; settings: RP193 100 μM alone or with forskolin 1 μM, 10 min
Procedure, shortened: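 wt-CFTR-CHO cells incubated with agents for 10 min at 37°C. Reactions then stopped and intracellular cAMP quantified by cAMP-Screen ELISA, following the kit instructions.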

CHO-K1 = test: whole-cell patch-clamp on CHO-K1 cells; settings: forskolin 1 μM; RP193 10 μM
Procedure, shortened: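 Whole-cell clamp, seals 5–10 GΩ. Pipette (mM): Cs-aspartate/CsCl, 1 EGTA, 10 TES, 3 MgATP, pH 7.2. Bath (mM): 145 NaCl, 4 CsCl, 1 CaCl2, 1 MgCl2, 10 glucose, 10 TES, pH 7.4. Held at −40 mV, stepped −100 to +100 mV in 20 mV increments; sampled at 3 kHz. Currents normalised to capacitance (pA/pF); time course read at +40 mV every 10 s.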

wt-CFTR [4] = molecular target: T1, wt-CFTR; test: single-channel cell-attached patch-clamp on wt-CFTR-CHO cells
Procedure, shortened: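 Cell-attached single-channel recordings on wt-CFTR-CHO cells at room temperature, seals 10–20 GΩ. Bath received forskolin 1 μM, then test compound 10 μM. Pipette (mM): 150 NaCl, 2 MgCl2, 10 TES, pH 7.4. Bath (mM): 145 NaCl, 4 KCl, 2 MgCl2, 10 TES, pH 7.4. Sampled at 3 kHz, filtered at 100 Hz (eight-pole Bessel). Potential = bath minus pipette.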

G551D-CFTR = G551D-CFTR (Homo sapiens, UniProt P13569, G551D); test: iodide efflux in G551D-CFTR-CHO cells
Procedure, shortened: as §1

[5] = test system: primary cultures of human bronchial epithelial cells (HBEC); test: Ussing chamber short-circuit current in primary HBEC cultures; settings: amiloride 10 μM, luminal bath
Procedure, shortened: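 Primary non-CF bronchial epithelial cells (three lung-resection donors), enzymatically isolated, grown to confluence on permeable collagen supports. Mounted in Ussing chambers in KBR at 37°C, gassed 95% O2-5% CO2. After 20–30 min equilibration and 10 min basal: amiloride 10 μM apical, forskolin 1 μM both sides, test compound basolateral, with 10–15 min stabilisation between additions. ΔIsc = plateau minus pre-addition value; Rt from +2 mV pulses every 90 s.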

- whole-cell current amplitude at +40 mV after inhibitor (wt-CFTR [1]; CFTR-inh172 10 μM added after fsk 1 μM + RP193 10 μM): 8.2 ± 5.2 pA/pF
- inhibition of RP193-stimulated iodide efflux in NuLi-1 cells (wild-type CFTR; CFTR-inh172 10 μM): abolished
- inhibition of RP193-induced iodide efflux in CuFi-1 cells (F508del-CFTR; miglustat-treated cells, CFTRinh-172 10 μM, data not shown): fully inhibited
Structure (SMILES): O=C(O)c1ccc(/C=C2\SC(=S)N(c3cccc(C(F)(F)F)c3)C2=O)cc1 [CFTR-inh172, reference compound]

Structure (SMILES): CCCCc1c(-c2ccc(O)cc2)[nH]c2nccnc12 [RP107, 7-n-butyl-6-(4-hydroxyphenyl)[5H]-pyrrolo[2,3-b]pyrazine]
- cytotoxicity (cell viability, MTT) (wt-CFTR-CHO cells): significantly higher cytotoxicity compared to the control conditions

- EC50 (wt-CFTR [2]): 97 µM
Structure (SMILES): Br.CCCCc1c(-c2cccc(O)c2)[nH]c2nccnc12 [RP146, 7-n-Butyl-6-(3-hydroxyphenyl)-5H-pyrrolo[2,3-b]pyrazine hydrobromide]
- cytotoxicity (cell viability, MTT) (wt-CFTR-CHO cells): significantly higher cytotoxicity compared to the control conditions

Structure (SMILES): Br.CCCCc1c(-c2ccccc2O)[nH]c2nccnc12 [RP173, 7-n-Butyl-6-(2-hydroxyphenyl)-5H-pyrrolo[2,3-b]pyrazine hydrobromide]
- cytotoxicity (cell viability, MTT) (wt-CFTR-CHO cells): significantly higher cytotoxicity compared to the control conditions

- EC50 (wt-CFTR [2]): 78 µM
Structure (SMILES): CCCCc1c(-c2ccc(F)cc2)[nH]c2nccnc12 [RP185, 7-n-butyl-6-(4-fluorophenyl)-5H-pyrrolo[2,3-b]pyrazine]
- cytotoxicity (cell viability, MTT) (wt-CFTR-CHO cells): not cytotoxic

- stimulation of CFTR-dependent iodide efflux (wt-CFTR [2]; RP193 100 μM without forskolin, wt-CFTR-CHO cells): no stimulation of CFTR activity
- time to significant increase of the whole-cell current (wt-CFTR [1]; RP193 10 μM in presence of forskolin 1 μM): 5 to 7 min
- whole-cell current amplitude at +40 mV (wt-CFTR [1]; RP193 10 μM in the presence of 1 μM fsk): 113.8 ± 15.1 pA/pF
- average unitary conductance (wt-CFTR [4]; forskolin 1 μM + RP193 10 μM, n = 4): 8.1 ± 0.0 pS
- stimulation of iodide efflux in NuLi-1 cells (wild-type CFTR; RP193 100 μM in presence of forskolin 10 μM): stimulated CFTR in NuLi-1 cells
- stimulation of iodide efflux in CuFi-1 cells (F508del-CFTR; cells cultivated at 37°C, RP193 100 μM + forskolin 10 μM): did not stimulate iodide efflux
- stimulation of iodide efflux in CuFi-1 cells (F508del-CFTR; cells non-treated with miglustat): no effect
- stimulation of iodide efflux in G551D-CFTR-CHO cells (G551D-CFTR; RP193 10 μM in presence of forskolin 10 μM, n = 4): stimulated an efflux
- stimulation of iodide efflux in G551D-CFTR-CHO cells (G551D-CFTR; RP193 alone, not shown): did not have any effect
Structure (SMILES): CCCCc1c(-c2ccccc2F)[nH]c2nccnc12 [RP193, 7-n-butyl-6-(2-fluorophenyl)-5H-pyrrolo[2,3-b]pyrazine]
- cytotoxicity (cell viability, MTT) (wt-CFTR-CHO cells): not cytotoxic
- dependence of CFTR potentiation on intracellular cAMP levels [3]: independent of intracellular cAMP levels
- effect on whole-cell current in CHO-K1 (CHO-K1): no effect
- single-channel CFTR activity, cell-attached (wt-CFTR [4]; RP193 10 μM in bath, in presence of forskolin 1 μM): progressive and sustained CFTR activity was recorded
- stimulation of iodide efflux in CuFi-1 cells (F508del-CFTR; cells 24 h at 27°C, RP193 100 μM in presence of forskolin 10 μM): iodide efflux significantly higher than with forskolin alone

Structure (SMILES): N=C(N)NC(=O)c1nc(Cl)c(N)nc1N [amiloride]
- change in Isc [5]: −29.5 ± 4.5 μA/cm^2

- whole-cell current amplitude at +40 mV (wt-CFTR [1]; forskolin 1 μM alone): 18.4 ± 6.2 pA/pF
- stimulation of iodide efflux in G551D-CFTR-CHO cells (G551D-CFTR; forskolin 10 μM alone, compared to basal state): No significant stimulation
Structure (SMILES): C=C[C@@]1(C)CC(=O)[C@]2(O)[C@@]3(C)[C@@H](O)CCC(C)(C)[C@@H]3[C@H](O)[C@H](OC(C)=O)[C@@]2(C)O1 [forskolin, reference compound]
- effect on whole-cell current in CHO-K1 (CHO-K1): no effect
